The values below come from ChEMBL document CHEMBL4308829, “Design and Synthesis of Novel Positive Allosteric Modulators of α7 Nicotinic Acetylcholine Receptors with the Ability To Rescue Auditory Gating Deficit in Mice” (J Med Chem, 2018).

Series [1] is described as follows: MRT in rat at 3 mg/kg, iv by LC-MS/MS analysis. Type of series: ADME, organism-based. Conditions: in vivo. In a few lines: (§1)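 Rat plasma stored at -20 °C, spiked with internal standard, protein-precipitated with methanol, centrifuged and filtered before LC-MS/MS. C18 column at 40 °C, acetonitrile/0.1% formic acid (80:20) isocratic at 0.5 mL/min. Positive ESI with MRM m/z 400.0->129.9. Parameters taken per rat by non-compartmental analysis, n = 3.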

The nature of series [2]: Ratio of drug level in C57BL/6J mouse brain to plasma at 1 mg/kg, ip after 2 hrs by LC-MS/MS analysis. The series is classed as ADME, organism-based. To be noted: read-out: BPR. In a few lines:
(§2)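 C57BL/6J mice given 1 mg/kg i.p. from a 0.4 mg/mL solution in 10% DMSO/50% PEG400/40% SBECD. Plasma and brain taken at 0.5, 2 and 8 h. Samples mixed with internal standard in methanol/acetonitrile (1:1), centrifuged and diluted 10x in methanol:water with 0.1% FA, then measured by HPLC-MS-MS. n = 3; ratio is brain over plasma concentration.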

Series [3] deals with Mus musculus. As to the kind of experiment: Anti-schizophrenic activity in C57BL/6J mouse assessed as protection against MK-801-induced auditory gating deficit by measuring prepulse inhibition impairment at 1 mg/kg, ip at 8 to 16 dB prepulse intensity (reference value: 11%). The series is classed as functional. The arrangement: scale not given: the % may be the effect or the level left.

The test system of series [4] is Mus musculus. As to the kind of experiment: Anti-schizophrenic activity in C57BL/6J mouse assessed as protection against MK-801-induced auditory gating deficit by measuring prepulse inhibition impairment at 1 mg/kg, ip at 8 to 16 dB prepulse intensity pretreated for 30 mins starting from 30 mins post alpha7 nAChR antagonist MLA treatment followed by MK-801 treatment and measured after 30 mins (reference value: 8.7%). Type of series: functional. Also on record: scale not given: the % may be the effect or the level left. In a few lines: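 Mice given MLA 3 mg/kg i.p. 30 min before, then compound 1 mg/kg i.p. 60 min before test and MK-801 0.1 mg/kg i.p. 30 min before test. PPI measured at prepulses 8-16 dB above 68 dB background. %PPI = (1 − prepulse-pulse/pulse-only)×100, one-way ANOVA.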

Series [5] is described as follows: Oral bioavailability in rat at 60 mg/kg by LC-MS/MS analysis. Type of series: ADME, organism-based. Conditions: in vivo. In a few lines:
as §1

A short description of series [6]: Drug uptake in C57BL/6J mouse brain at 1 mg/kg, ip after 8 hrs by LC-MS/MS analysis. The series is classed as ADME, organism-based. Conditions: read-out: Drug uptake. In a few lines:
as §2

The nature of series [7]: Cmax in rat at 3 mg/kg, iv by LC-MS/MS analysis. The series is classed as ADME, organism-based. To be noted: in vivo. Also on record: dose 3 mg/kg, route intravenous. In a few lines:
as §1

Series [8] can be described thus: MRT in rat at 60 mg/kg, po by LC-MS/MS analysis. Type of series: ADME, organism-based. To be noted: in vivo. In a few lines: as §1
Series [9] concerns the target T1, Neuronal acetylcholine receptor subunit alpha-7 (Homo sapiens, UniProt P36544). As to the kind of experiment: Positive allosteric modulation of human alpha7 nAChR expressed in Xenopus laevis oocytes assessed as increase in acetylcholine-induced channel current at 10 uM at -90 mV holding potential preincubated for 2 mins followed by acetylcholine addition in presence of alpha7 nAChR antagonist MLA by two-electrode voltage clamp method relative to control. The series is classed as cell-based.

For series [10], the target named is T1, Neuronal acetylcholine receptor subunit alpha-7. As to the kind of experiment: Induction of desensitization of human alpha7 nAChR expressed in Xenopus laevis oocytes assessed as acetylcholine-induced channel desensitization time constant at 10 uM at -90 mV holding potential by two-electrode voltage clamp method (reference value: 5.56 +/- 1.27). Type of series: cell-based. (In general: Two-electrode voltage clamp is typically applied to oocytes expressing channels or transporters.)

Series [11] can be described thus: Apparent clearance in rat at 60 mg/kg, po by LC-MS/MS analysis. Conditions: in vivo. The series is classed as ADME, organism-based. In a few lines: as §1
Series [12] is described as follows: Tmax in rat at 60 mg/kg, po by LC-MS/MS analysis. Type of series: ADME, organism-based. To be noted: in vivo. In a few lines: as §1
The nature of series [13]: Clearance in rat at 3 mg/kg, iv by LC-MS/MS analysis. The series is classed as ADME, organism-based. To be noted: in vivo. In a few lines: as §1
The target of series [14] is T1, Neuronal acetylcholine receptor subunit alpha-7. As to the kind of experiment: Agonist activity at human alpha7 nAChR expressed in Xenopus laevis oocytes assessed as induction of channel current at -90 mV holding potential by two-electrode voltage clamp method. The series is classed as cell-based.
In series [15] the target is GABA-A receptor; anion channel (Homo sapiens) (UniProt P14867+P47870+P18507+P28472+P48169+Q99928+Q9UN88+P34903+O00591+O14764+Q8N1C3+P18505+P78334+P47869+P31644+Q16445). Nature of the series: Positive allosteric modulation of human GABA-A receptor expressed in Xenopus laevis oocytes assessed as increase in GABA-induced channel current 10 uM by two-electrode voltage clamp method. Type of series: cell-based.

For series [16], the target named is T1, Neuronal acetylcholine receptor subunit alpha-7. As to the kind of experiment: Positive allosteric modulation of human alpha7 nAChR expressed in Xenopus laevis oocytes assessed as increase in acetylcholine-induced channel current at 10 uM at -90 mV holding potential preincubated for 2 mins followed by co-application with acetylcholine for 10 secs by two-electrode voltage clamp method relative to control. The series is classed as cell-based.

Series [17] relates to Mus musculus. Nature of the series: Anti-schizophrenic activity in C57BL/6J mouse assessed as protection against MK-801-induced auditory gating deficit by measuring prepulse inhibition impairment at 1 mg/kg, ip at 8 to 16 dB prepulse intensity pretreated for 30 mins followed by MK-801 treatment and measured after 30 mins (reference value: 8.7%). Type of series: functional. Also on record: scale not given: the % may be the effect or the level left.

The nature of series [18]: Half life in rat at 3 mg/kg, iv by LC-MS/MS analysis. The series is classed as ADME, organism-based. Conditions: in vivo. In a few lines: as §1
In series [19] the target is Voltage-gated inwardly rectifying potassium channel KCNH2 (Homo sapiens, UniProt Q12809). Nature of the series: Inhibition of human ERG expressed in HEK293 cells up to 30 uM at -80 mV holding potential by whole-cell patch clamp assay. The series is classed as cell-based. In a few lines: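 HEK293 cells stably expressing hERG, whole-cell clamp at room temperature. Holding -80 mV, step to +20 mV for 2 s, then -40 mV for 1.6 s, repeated every 10 s. Compound perfused at 1-30 µM, with 100 nM cisapride as reference. Peak -40 mV tail currents normalized to control, n = 4.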
Chain of Voltage-gated inwardly rectifying potassium channel KCNH2 (Q12809 whole entry, the tested form may be a part): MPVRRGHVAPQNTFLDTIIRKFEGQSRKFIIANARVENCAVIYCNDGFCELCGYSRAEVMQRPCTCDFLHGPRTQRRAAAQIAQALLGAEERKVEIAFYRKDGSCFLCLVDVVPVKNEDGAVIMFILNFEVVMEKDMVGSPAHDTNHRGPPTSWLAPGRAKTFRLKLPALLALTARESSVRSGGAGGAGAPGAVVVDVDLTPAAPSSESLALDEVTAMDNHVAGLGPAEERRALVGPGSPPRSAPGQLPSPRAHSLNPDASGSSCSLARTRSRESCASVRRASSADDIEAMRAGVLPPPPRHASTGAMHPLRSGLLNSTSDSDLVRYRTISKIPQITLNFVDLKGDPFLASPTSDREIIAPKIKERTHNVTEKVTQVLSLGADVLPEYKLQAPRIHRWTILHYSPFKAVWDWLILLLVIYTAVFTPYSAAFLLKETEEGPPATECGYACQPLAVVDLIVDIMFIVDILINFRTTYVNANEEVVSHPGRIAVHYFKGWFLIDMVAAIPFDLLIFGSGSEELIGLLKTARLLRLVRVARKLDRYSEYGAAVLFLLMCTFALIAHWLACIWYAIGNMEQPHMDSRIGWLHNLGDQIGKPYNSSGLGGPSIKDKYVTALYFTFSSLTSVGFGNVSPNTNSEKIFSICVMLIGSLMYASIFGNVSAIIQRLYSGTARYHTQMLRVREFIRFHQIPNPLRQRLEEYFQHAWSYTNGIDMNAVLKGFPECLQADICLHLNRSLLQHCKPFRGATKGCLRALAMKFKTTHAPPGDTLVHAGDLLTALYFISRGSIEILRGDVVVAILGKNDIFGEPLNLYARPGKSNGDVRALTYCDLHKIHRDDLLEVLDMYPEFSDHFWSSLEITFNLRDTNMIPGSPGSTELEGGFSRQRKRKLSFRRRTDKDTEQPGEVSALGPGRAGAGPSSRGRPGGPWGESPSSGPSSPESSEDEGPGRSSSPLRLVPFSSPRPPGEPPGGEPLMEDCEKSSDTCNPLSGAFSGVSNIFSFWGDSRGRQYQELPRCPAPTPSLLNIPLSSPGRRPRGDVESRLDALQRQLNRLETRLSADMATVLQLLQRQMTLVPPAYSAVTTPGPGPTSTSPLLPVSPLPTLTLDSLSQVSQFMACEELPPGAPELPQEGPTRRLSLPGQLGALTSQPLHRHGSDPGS
In general terms: The patch-clamp technique gives a direct electrical read-out from membranes.

The source made the active and inactive calls. Unless noted, the rule behind the calls is not given here.

T1 sequence (P36544 whole entry): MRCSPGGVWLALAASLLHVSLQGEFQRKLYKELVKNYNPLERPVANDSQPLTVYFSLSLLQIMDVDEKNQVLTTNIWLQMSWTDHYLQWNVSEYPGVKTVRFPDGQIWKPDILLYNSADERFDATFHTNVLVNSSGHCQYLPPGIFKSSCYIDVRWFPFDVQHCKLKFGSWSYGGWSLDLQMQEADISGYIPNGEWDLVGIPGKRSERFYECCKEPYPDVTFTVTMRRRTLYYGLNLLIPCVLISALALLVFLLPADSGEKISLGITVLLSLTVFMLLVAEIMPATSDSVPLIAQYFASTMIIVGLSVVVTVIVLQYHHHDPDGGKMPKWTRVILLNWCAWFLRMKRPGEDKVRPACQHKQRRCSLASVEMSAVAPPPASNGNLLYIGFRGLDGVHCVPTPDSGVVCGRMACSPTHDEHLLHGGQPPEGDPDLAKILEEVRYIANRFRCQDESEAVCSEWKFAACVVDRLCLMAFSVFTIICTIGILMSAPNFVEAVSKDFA

Usually MRT stands for a mean duration of stay, worked out from the concentration-time curve. The bioavailability is the share of a dose that reaches the circulation, judged against a reference dose that is usually intravenous. By Cmax is commonly meant the highest concentration seen after dosing. Usually CL/F stands for the apparent clearance, not corrected for the fraction that reaches the circulation. As a reminder, the Tmax is the time from dosing to the highest level. What is called clearance is a measure of how efficiently the substance is removed, as volume per time. What is called half-life is how long it takes for the measured level to halve. `Cc1cccc(Cl)c1-n1cnc2nc(SCc3ccccc3)sc2c1=O`: the MRT in series [1] worked out at 7 h; in series [8], 9.5 h. Further, in series [2], the Kp at 2 h worked out at 2.7. Besides, the Activity with Mus musculus [3] worked out at 28%; with Mus musculus [4], 14%; in series [10], 6.54; with Mus musculus [17], 30%. The molecule further yielded a bioavailability in [5] of 8%. For the same molecule, the concentration at 8 h in series [6] stood at 3.7 ng/g. This molecule yielded a Cmax in [7] of 700 ng/mL. The outcome in series [9], in series [14] and in series [15] was inactive. Moreover, in series [11], the CL/F is 1 mL/min/kg. Moreover, the Tmax in series [12] is 1.3 h. The molecule further had a clearance in series [13] of 0.0833 mL/min/kg. Besides, the %max in series [16] is 1630%. This molecule also gave a half-life in series [18] of 10.8 h. The “inhibition (INH)” value in [19] is reported as “Not Active”.
